Experiments:
Hepatitis B virus [1] = experiment: (§1) Effective concentrations at which […] depression of extracellular virion DNA (HBV) was observed in 2.2.15 Cells; format: functional, organism-based; conditions: HepG2 2.2.15
Procedure, shortened: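 Confluent 2.2.15 cells in RPMI1640 with 2% FBS, given nine consecutive daily doses with daily medium change, six cultures per concentration on two plates. HBV DNA measured by quantitative blot hybridization 24 h after last dose. EC is the concentration giving 2-fold (EC50) or 10-fold (EC90) depression vs untreated, by linear regression, 2–4 experiments.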

Hepatitis C virus [2] = experiment: Effective concentrations at which 10-fold depression of HCV RNA was observed in AVA5 cells (Huh 7 cells with subgenomic HCV replicon BB7I; format: functional, Hepacivirus hominis
Procedure, shortened: (§2)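 AVA5 cells (Huh7 carrying subgenomic HCV replicon BB7), grown 3 days with G418, then treated without G418 for 3 consecutive days while rapidly dividing, 3 cultures per concentration, fresh compound daily. HCV RNA measured by quantitative blot hybridization 24 h after last dose. EC90 is the concentration giving 10-fold HCV RNA depression vs untreated, by linear regression.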

[3] = Cytotoxic concentration against HCV replication in AVA5 cell culture; format: cell-based; conditions: AVA5 cells
Procedure, shortened: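 AVA5 replicon cells given compound daily for 3 days, without G418. Neutral red uptake (A510) read 24 h after last treatment. CC50 is the concentration giving 2-fold lower dye uptake vs untreated cultures, by linear regression on combined data from all treated cultures.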

Hepatitis C virus [4] = experiment: Effective concentrations at which 2-fold depression of HCV RNA was observed in AVA5 cells (Huh 7 cells with subgenomic HCV replicon BB7); format: functional, organism-based, Hepacivirus hominis
Procedure, shortened: as §2, with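 “EC50” for “EC90”, “2-fold” for “10-fold”, “regression on all treated cultures.” for “regression.”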

Hepatitis B virus [5] = experiment: Cytotoxic concentration against […] replication in 2.2.15 cell culture; format: functional; conditions: HepG2 2.2.15
Hepatitis B virus [6] = experiment: as §1; format: functional; conditions: HepG2 2.2.15
Procedure, shortened: (§3)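 Confluent 2.2.15 cells in RPMI1640 with 2% FBS got nine daily doses, with medium and compound refreshed daily; six cultures per concentration on two plates. HBV DNA was quantified by blot hybridization 24 h after the last dose. EC50 and EC90 are the 2-fold and 10-fold depression versus untreated cultures, from linear regression over two to four experiments.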

Hepatitis B virus [7] = experiment: Effective concentrations at which 10-fold depression of intracellular intermediates of HBV DNA was observed in 2.2.15 Cells; format: functional; conditions: HepG2 2.2.15; procedure, shortened: as §3
Hepatitis B virus [8] = experiment: Selectivity index of virion as the ratio of CC50 and EC90; format: functional
Procedure, shortened: (§4)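 The 2.2.15 HBV assay used nine daily doses. HBV DNA was measured by blot hybridization and toxicity by neutral red uptake, both 24 h after the last dose. The index is CC50/EC90, where EC90 is the 10-fold HBV DNA depression and CC50 the 2-fold dye-uptake depression versus untreated cultures.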

Hepatitis C virus [9] = experiment: Selectivity index as the ratio of CC50 and EC50; format: functional, Hepacivirus hominis
Procedure, shortened: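 AVA5 cells (Huh7 carrying the BB7 subgenomic HCV replicon) were grown 3 days with G418, which was then withdrawn. Rapidly dividing cultures, three per concentration, were treated for 3 consecutive days with daily medium renewal. HCV RNA was measured by blot hybridization 24 h after the last dose, with neutral red uptake for toxicity. SI is CC50/EC50, each at 2-fold depression versus untreated cultures.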

Hepatitis B virus [10] = experiment: Selectivity index of intracellular intermediates as the ratio of CC50 and EC90; format: functional; procedure, shortened: as §4
[11] = Cytotoxic concentration against HBV replication in 2.2.15 cell culture; format: cell-based, HepG2 2.2.15; conditions: hepatitis b virus, 2.2.15 cells
Procedure, shortened: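 Confluent 2.2.15 cells in RPMI1640 with 2% FBS received nine consecutive daily doses, with medium and compound renewed daily. Toxicity was read 24 h after the last dose as neutral red uptake (A510), with three cultures per concentration on plates seeded in parallel from the same cell stock. CC50 is the 2-fold depression of dye uptake versus untreated cultures, from linear regression.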

| SMILES | EC50 (Hepatitis B virus [1]) [µM] | EC90 (Hepatitis C virus [2]) [µM] | CC50 [3] [µM] | EC50 (Hepatitis C virus [4]) [µM] | CC50 (Hepatitis B virus [5]) [µM] | EC90 (Hepatitis B virus [6]) [µM] | EC90 (Hepatitis B virus [7]) [µM] | SI (Hepatitis B virus [8]) | SI (Hepatitis C virus [9]) | SI (Hepatitis B virus [10]) | CC50 [11] [µM] |
| --- | --- | --- | --- | --- | --- | --- | --- | --- | --- | --- | --- |
| Nc1ncnc2c1ncn2[C@@H]1C=C(CCO)[C@@H](O)[C@H]1O | 0.53 | 31 | 216 | 7.3 | 1210 | 7.7 | 27 | 158 | 30 | 45 | – |
| Nc1ccn([C@@H]2CS[C@H](CO)O2)c(=O)n1 (single isomer, unassigned) [LAMIVUDINE] | 0.06 | – | – | – | – | 0.17 | 0.69 | 11630 | – | 3877 | 2680 |
| NC(=O)c1ncn([C@@H]2O[C@H](CO)[C@@H](O)[C@H]2O)n1 [RIBAVIRIN] | – | > 100 | 71 | > 100 | – | – | – | – | – | – | – |
